Laboratory results from ChEMBL document CHEMBL3425464, “HM30181 Derivatives as Novel Potent and Selective Inhibitors of the Breast Cancer Resistance Protein (BCRP/ABCG2)” (J Med Chem, 2015).

Tests used:
[1] = target: T1, Broad substrate specificity ATP-binding cassette transporter ABCG2 (Homo sapiens, UniProt Q9UNQ0); assay: Inhibition of GFP-tagged human BCRP expressed in MDCK2 cells pre-incubated for 30 mins followed by Hoechst 33342 addition and further incubated for 120 mins by Hoechst 33342 accumulation assay; assay type: cell-based, MDCK-II
T1 sequence (Q9UNQ0 whole entry): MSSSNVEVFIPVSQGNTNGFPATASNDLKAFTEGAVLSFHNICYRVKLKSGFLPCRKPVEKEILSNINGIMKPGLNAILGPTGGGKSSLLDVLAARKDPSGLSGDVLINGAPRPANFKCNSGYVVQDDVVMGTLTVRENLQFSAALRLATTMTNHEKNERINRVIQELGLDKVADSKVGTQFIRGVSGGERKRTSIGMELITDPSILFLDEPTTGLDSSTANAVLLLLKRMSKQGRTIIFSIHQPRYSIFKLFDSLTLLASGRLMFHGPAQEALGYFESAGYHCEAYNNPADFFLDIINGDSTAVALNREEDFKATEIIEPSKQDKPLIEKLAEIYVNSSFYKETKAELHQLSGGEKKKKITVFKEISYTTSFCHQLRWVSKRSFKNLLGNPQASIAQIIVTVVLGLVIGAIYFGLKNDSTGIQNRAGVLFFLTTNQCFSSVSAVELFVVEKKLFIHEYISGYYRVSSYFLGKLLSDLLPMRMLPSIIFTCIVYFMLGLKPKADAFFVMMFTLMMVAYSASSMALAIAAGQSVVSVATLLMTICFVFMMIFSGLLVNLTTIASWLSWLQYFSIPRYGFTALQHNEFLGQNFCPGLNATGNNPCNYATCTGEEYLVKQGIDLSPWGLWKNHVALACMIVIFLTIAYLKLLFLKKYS
Summary of the method: (§1)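 MDCK II cells stably carrying human BCRP cDNA C-terminally fused to GFP are washed in KHB, pH 7.4. About 30,000 cells/well are preincubated 30 min at 37 °C with compound up to 10 μM (DMSO ≤0.1%, methanol ≤5% for poorly soluble compounds). Hoechst 33342 is added from a 10 μM solution, and fluorescence (ex 355/em 460) is read every 60 s for 120 min. The steady-state mean (100–109 min) is fitted to a four-parameter logistic curve.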

ABCB1 (P-gp) = ABCB1 (P-gp) (Homo sapiens, UniProt P08183); assay: Inhibition of ABCB1 in human A2780adr cells at 10 uM pre-incubated for 30 mins followed by calcein AM addition and further incubated for 60 mins by calcein AM assay; assay type: cell-based, A2780 ADR; details: probe calcein AM
ABCB1 (P-gp), sequence (P08183 whole entry): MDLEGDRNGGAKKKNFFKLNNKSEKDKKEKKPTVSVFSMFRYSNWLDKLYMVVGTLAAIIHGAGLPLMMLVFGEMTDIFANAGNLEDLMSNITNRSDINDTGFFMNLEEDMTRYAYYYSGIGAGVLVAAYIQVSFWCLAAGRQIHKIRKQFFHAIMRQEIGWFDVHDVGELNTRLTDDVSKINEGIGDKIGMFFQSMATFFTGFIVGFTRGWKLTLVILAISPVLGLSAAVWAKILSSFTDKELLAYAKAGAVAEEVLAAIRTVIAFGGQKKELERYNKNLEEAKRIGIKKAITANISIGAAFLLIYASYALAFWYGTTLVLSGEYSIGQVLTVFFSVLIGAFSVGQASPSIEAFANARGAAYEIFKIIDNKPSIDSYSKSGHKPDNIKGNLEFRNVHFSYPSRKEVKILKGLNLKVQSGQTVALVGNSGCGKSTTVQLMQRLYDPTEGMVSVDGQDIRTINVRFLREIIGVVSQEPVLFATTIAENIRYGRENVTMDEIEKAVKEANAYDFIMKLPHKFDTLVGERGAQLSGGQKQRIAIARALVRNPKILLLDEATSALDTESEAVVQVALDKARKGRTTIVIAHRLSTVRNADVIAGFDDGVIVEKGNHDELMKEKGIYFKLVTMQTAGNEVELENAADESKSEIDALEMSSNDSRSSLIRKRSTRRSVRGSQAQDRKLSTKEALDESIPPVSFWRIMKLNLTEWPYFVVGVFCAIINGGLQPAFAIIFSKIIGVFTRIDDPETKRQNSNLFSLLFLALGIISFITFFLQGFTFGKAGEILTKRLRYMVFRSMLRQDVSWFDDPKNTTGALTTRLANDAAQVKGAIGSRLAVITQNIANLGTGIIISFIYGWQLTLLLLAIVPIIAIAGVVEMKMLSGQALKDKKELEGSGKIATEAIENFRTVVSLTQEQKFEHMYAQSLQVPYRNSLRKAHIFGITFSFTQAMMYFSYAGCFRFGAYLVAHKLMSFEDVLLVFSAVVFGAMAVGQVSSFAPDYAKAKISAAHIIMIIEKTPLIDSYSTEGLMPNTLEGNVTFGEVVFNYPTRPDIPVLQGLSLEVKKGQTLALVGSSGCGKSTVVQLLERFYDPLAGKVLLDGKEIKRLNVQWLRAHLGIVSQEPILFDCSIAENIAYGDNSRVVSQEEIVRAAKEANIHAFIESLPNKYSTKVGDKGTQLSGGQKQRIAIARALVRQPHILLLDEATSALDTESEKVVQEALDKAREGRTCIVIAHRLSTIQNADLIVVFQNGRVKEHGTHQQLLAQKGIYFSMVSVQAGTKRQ

[2] = Solubility in DMSO; assay type: physicochemical
[3] = Solubility in water; assay type: physicochemical; details: buffer
[4] = target: Multidrug resistance-associated protein 1 (Homo sapiens, UniProt P33527); assay: Inhibition of MRP1 in human H69AR cells at 10 uM pre-incubated for 30 mins followed by calcein AM addition and further incubated for 60 mins by calcein AM assay; details: 1 h
Multidrug resistance-associated protein 1, sequence (P33527 whole entry): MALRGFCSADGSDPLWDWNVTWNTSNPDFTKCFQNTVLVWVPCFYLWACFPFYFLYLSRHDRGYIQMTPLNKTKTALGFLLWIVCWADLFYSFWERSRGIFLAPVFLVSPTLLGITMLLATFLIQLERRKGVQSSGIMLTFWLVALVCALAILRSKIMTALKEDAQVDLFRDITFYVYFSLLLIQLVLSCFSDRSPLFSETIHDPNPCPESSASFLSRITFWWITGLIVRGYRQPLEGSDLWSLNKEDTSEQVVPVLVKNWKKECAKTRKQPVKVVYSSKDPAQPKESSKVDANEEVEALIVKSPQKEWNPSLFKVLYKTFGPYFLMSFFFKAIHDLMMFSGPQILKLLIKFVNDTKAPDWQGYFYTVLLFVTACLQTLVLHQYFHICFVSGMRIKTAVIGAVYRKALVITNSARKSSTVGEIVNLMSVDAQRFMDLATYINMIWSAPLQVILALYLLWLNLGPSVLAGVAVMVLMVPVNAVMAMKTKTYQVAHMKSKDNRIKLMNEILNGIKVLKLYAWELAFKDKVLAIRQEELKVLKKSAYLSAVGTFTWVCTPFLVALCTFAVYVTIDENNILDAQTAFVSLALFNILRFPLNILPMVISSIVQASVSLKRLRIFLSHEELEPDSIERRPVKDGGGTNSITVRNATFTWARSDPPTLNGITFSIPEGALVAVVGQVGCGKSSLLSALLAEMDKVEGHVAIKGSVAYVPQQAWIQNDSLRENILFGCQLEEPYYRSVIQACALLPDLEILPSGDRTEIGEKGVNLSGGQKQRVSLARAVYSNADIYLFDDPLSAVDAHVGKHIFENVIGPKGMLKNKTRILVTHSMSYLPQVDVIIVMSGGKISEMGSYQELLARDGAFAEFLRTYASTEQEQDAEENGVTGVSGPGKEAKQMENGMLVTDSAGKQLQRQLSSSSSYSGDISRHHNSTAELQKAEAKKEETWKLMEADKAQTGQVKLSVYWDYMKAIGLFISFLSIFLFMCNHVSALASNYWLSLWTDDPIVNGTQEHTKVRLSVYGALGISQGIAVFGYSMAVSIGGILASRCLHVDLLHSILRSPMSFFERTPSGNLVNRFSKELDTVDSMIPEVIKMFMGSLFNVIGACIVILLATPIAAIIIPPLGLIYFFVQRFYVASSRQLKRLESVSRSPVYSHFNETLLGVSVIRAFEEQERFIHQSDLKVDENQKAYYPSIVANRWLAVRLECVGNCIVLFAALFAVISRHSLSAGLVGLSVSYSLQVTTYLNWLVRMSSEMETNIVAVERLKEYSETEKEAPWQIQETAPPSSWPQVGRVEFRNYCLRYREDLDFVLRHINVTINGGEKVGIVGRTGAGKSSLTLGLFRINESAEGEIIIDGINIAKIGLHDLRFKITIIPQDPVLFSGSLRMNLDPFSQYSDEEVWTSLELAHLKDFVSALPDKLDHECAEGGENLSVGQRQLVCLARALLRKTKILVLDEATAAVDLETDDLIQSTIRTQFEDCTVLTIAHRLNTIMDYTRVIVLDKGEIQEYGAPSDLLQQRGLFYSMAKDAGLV

BCRP (ABCG2) [5] = target: T2, BCRP (ABCG2) (Homo sapiens, UniProt Q9UNQ0); assay: Inhibition of GFP-tagged human BCRP expressed in MDCK2 cells pre-incubated for 30 mins followed by Hoechst 33342 addition and further incubated for 120 mins by Hoechst 33342 accumulation assay relative to XR9577; assay type: cell-based, MDCK-II; details: MDCK2 cells expressing GFP-tagged human BCRP, probe Hoechst 33342, read-out: Imax
T2 sequence (Q9UNQ0 whole entry): T1 sequence (Q9UNQ0 whole entry)

[6] = target: T1, Broad substrate specificity ATP-binding cassette transporter ABCG2; assay: Inhibition of GFP-tagged human BCRP expressed in MDCK2 cells up to 10 uM pre-incubated for 30 mins followed by Hoechst 33342 addition and further incubated for 120 mins by Hoechst 33342 accumulation assay; assay type: cell-based; details: mdck-ii, 2 h; summary of the method: as §1
[7] = target: ATP-dependent translocase ABCB1 (Homo sapiens, UniProt P08183); assay: Inhibition of ABCB1 in human A2780adr cells pre-incubated for 30 mins followed by calcein AM addition and further incubated for 60 mins by calcein AM assay; assay type: cell-based, A2780 ADR
ATP-dependent translocase ABCB1, sequence (P08183 whole entry): as the sequence (P08183 whole entry) above

BCRP (ABCG2) [8] = target: T2, BCRP (ABCG2); assay: Potency index, ratio of IC50 for Ko143 to IC50 for compound against GFP-tagged human BCRP expressed in MDCK2 cells by Hoechst 33342 accumulation assay; assay type: cell-based; details: MDCK2 cells expressing GFP-tagged human BCRP, probe Hoechst 33342, read-out: Ratio IC50
[9] = Ratio of GI50 for wild type MDCK2 cells by MTT assay to IC50 for GFP-tagged human BCRP expressed in MDCK2 cells by Hoechst 33342 accumulation assay; set-up: species or system MDCK-II
Summary of the method: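 Ratio of two values. […] Read at 570/690 nm as % of medium control; n = 3, each in quadruplicate. IC50 came from Hoechst 33342 accumulation in MDCK II BCRP-GFP cells: 2 h at 37 °C, steady-state fluorescence, four-parameter fit.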

[10] = target: T1, Broad substrate specificity ATP-binding cassette transporter ABCG2; assay: Inhibition of human BCRP expressed in MDCK2 cells assessed as reversal of multidrug resistance by measuring increase in SN-38-induced cytotoxicity at 5 uM after 72 hrs by MTT assay; assay type: cell-based; details: mdck-ii
Summary of the method: (§2)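 MDCK II BCRP cells are seeded at 3000/well and allowed to attach for 6 h at 37 °C, 5% CO2. They are then exposed to SN-38 (up to 100 μM) alone or together with 3 μM or 5 μM modulator for 72 h. MDCK II wild-type cells given SN-38 serve as the comparison. MTT is added for 1 h, formazan is dissolved in DMSO, and absorbance is read at 570 nm with 690 nm background.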

[11] = Intrinsic cytotoxicity against wild type MDCK2 cells assessed as reduction in cell viability after 72 hrs by MTT assay; assay type: cell-based, Canis lupus familiaris, MDCK-II; details: dog
Summary of the method: (§3)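 Cells are seeded at 3000/well and allowed to attach for 6 h at 37 °C, 5% CO2. They are then exposed to compound in medium, up to 100 μM final (DMSO ≤1.0%), for 72 h. Controls are medium alone (negative) and 10% DMSO (positive). MTT is added for 1 h, formazan is dissolved in DMSO, and absorbance is read at 570 nm minus 690 nm. Viability is expressed as % of the negative control, and GI50 comes from a variable-slope sigmoidal fit. n = 3, each in quadruplicate.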

[12] = target: T1, Broad substrate specificity ATP-binding cassette transporter ABCG2; assay: Inhibition of human BCRP expressed in MDCK2 cells assessed as reversal of multidrug resistance by measuring increase in SN-38-induced cytotoxicity at 3 uM after 72 hrs by MTT assay; assay type: cell-based; details: mdck-ii; summary of the method: as §2
[13] = Intrinsic cytotoxicity against BCRP expressing MDCK2 cells assessed as reduction in cell viability after 72 hrs by MTT assay; assay type: ADME, cell-based, Canis lupus familiaris, MDCK-II; details: dog; summary of the method: as §3

IC50 [1] | inhibition at 1 h, 10 µM (ABCB1 (P-gp)) | solubility [2] | solubility [3] | inhibition (INH) [4] | Emax at 2 h (BCRP (ABCG2) [5]) | inhibition (INH) [6] | IC50 [7] | Structure (SMILES) | selectivity ratio (BCRP (ABCG2) [8]) | Ratio [9] | inhibition (INH) [10] | GI50 at 72 h [11] | inhibition (INH) [12] | GI50 at 72 h [13]
184 nM | < 25% | > 10 mM | Insoluble | Not Active | 63% |  |  | CCCc1ccc(-n2nnc(-c3ccccc3NC(=O)c3ccc([N+](=O)[O-])cc3)n2)cc1 |  |  |  |  |  | 
 | < 25% | > 10 mM | Insoluble | Not Active |  | Not Active |  | O=C(Nc1ccccc1-c1nnn(-c2ccc(C(F)(F)F)cc2)n1)c1ccc([N+](=O)[O-])cc1 |  |  |  |  |  | 
100 nM | < 25% | > 10 mM | Insoluble | Not Active | 71% |  |  | Cc1ccc(-n2nnc(-c3ccccc3NC(=O)c3ccc([N+](=O)[O-])cc3)n2)cc1 |  |  |  |  |  | 
 | < 25% | > 10 mM | Insoluble | Not Active |  | Not Active |  | CCOc1ccc(-n2nnc(-c3ccccc3NC(=O)c3ccc([N+](=O)[O-])cc3)n2)cc1 |  |  |  |  |  | 
261 nM | < 25% | > 10 mM | Insoluble | Not Active | 102% |  |  | COc1ccccc1-n1nnc(-c2ccccc2NC(=O)c2ccc([N+](=O)[O-])cc2)n1 |  |  |  |  |  | 
78.9 nM | < 25% | > 10 mM | Insoluble | Not Active | 58% |  |  | COc1cccc(-n2nnc(-c3ccccc3NC(=O)c3ccc([N+](=O)[O-])cc3)n2)c1 |  |  |  |  |  | 
118 nM | < 25% | > 10 mM | Insoluble | Not Active | 61% |  |  | COc1ccc(-n2nnc(-c3ccccc3NC(=O)c3ccc([N+](=O)[O-])cc3)n2)cc1 |  |  |  |  |  | 
 | < 25% | > 10 mM | Insoluble | Not Active |  | Not Active |  | CCCc1ccc(-n2nnc(-c3ccccc3NC(=O)c3ccc(C(F)(F)F)cc3)n2)cc1 |  |  |  |  |  | 
 | < 25% | > 10 mM | Insoluble | Not Active |  | Not Active |  | O=C(Nc1ccccc1-c1nnn(-c2ccc(C(F)(F)F)cc2)n1)c1ccc(C(F)(F)F)cc1 |  |  |  |  |  | 
137 nM | < 25% | > 10 mM | Insoluble | Not Active | 65% |  |  | Cc1ccc(-n2nnc(-c3ccccc3NC(=O)c3ccc(C(F)(F)F)cc3)n2)cc1 |  |  |  |  |  | 
 | < 25% | > 10 mM | Insoluble | Not Active |  | Not Active |  | CCOc1ccc(-n2nnc(-c3ccccc3NC(=O)c3ccc(C(F)(F)F)cc3)n2)cc1 |  |  |  |  |  | 
451 nM | ≥ 25% | > 10 mM | Insoluble | Not Active | 100% |  | 11000 nM | COc1ccccc1-n1nnc(-c2ccccc2NC(=O)c2ccc(C(F)(F)F)cc2)n1 |  |  |  |  |  | 
11200 nM | < 25% | > 10 mM | Insoluble | Not Active | 100% |  |  | COc1cccc(-n2nnc(-c3ccccc3NC(=O)c3ccc(C(F)(F)F)cc3)n2)c1 |  |  |  |  |  | 
106 nM | < 25% | > 10 mM | Insoluble | Not Active | 93% |  |  | COc1ccc(-n2nnc(-c3ccccc3NC(=O)c3ccc(C(F)(F)F)cc3)n2)cc1 |  |  |  |  |  | 
269 nM | < 25% | > 10 mM | Insoluble | Not Active | 85% |  |  | COc1ccc(C(=O)Nc2ccccc2-c2nnn(-c3ccc(C(F)(F)F)cc3)n2)cc1OC |  |  |  |  |  | 
201 nM | ≥ 25% | > 10 mM | Insoluble | Not Active | 106% |  | 32800 nM | CCOc1ccc(-n2nnc(-c3ccccc3NC(=O)c3ccc(OC)c(OC)c3)n2)cc1 |  |  |  |  |  | 
117 nM | ≥ 25% | > 10 mM | Insoluble | Not Active | 107% |  | 37200 nM | COc1ccc(-n2nnc(-c3ccccc3NC(=O)c3ccc(OC)c(OC)c3)n2)cc1 |  |  |  |  |  | 
73 nM | < 25% | > 10 mM | Insoluble | Not Active | 102% |  |  | COc1ccc(C(=O)Nc2ccccc2-c2nnn(-c3ccc(C(F)(F)F)cc3)n2)cc1 | 2 | 500 | Active | 34400 nM | Active | 40200 nM
180 nM | ≥ 25% | > 10 mM | Insoluble | Not Active | 88% |  | 7730 nM | COc1ccc(C(=O)Nc2ccccc2-c2nnn(-c3ccccc3OC)n2)cc1 |  |  |  |  |  | 
64.2 nM | < 25% | > 10 mM | Insoluble | Not Active | 88% |  |  | CCCc1ccc(-n2nnc(-c3ccccc3NC(=O)c3ccc(OC)cc3)n2)cc1 | 2 | 1000 |  | 63200 nM |  | 61800 nM
79.4 nM | < 25% | > 10 mM | Insoluble | Not Active | 91% |  |  | CCCc1ccc(C(=O)Nc2ccccc2-c2nnn(-c3ccc(OC)cc3)n2)cc1 | 2 | 1000 |  | 77600 nM |  | 60900 nM
721 nM |  |  |  |  |  |  |  | O=C(Nc1ccccc1C(=O)Nc1ccc(CCN2CCc3ccccc3C2)cc1)c1cnc2ccccc2c1 |  |  |  |  |  | 
